Measured values of several laboratories.
Lines come from different studies, so protocols differ.
Observed: cell growth or viability

The IC50 of `COCCOCOc1cc(O)c(-c2cc(-c3ccc(C(=O)O)cc3)n(C)n2)cc1C12CC3CC(CC(C3)C1)C2` is reported as 4.73 µM (Jurkat; ATP luminescence; 24 h).
With `COc1c2c(cc3c1OCO3)[C@]13C=C[C@H](OC)C[C@@H]1[N@](C2)C[C@H]3OC(=O)c1ccoc1` the IC50 was greater than 10 µM (MOLT-4; WST-1).
For `N.N.[Cl][Pt][Cl]`, the IC50 was 47.2 µM (PLC; 48 h).
`C[C@H]1O[C@H](Oc2c(-c3ccc(O)c(O)c3)oc3cc(O)cc(O)c3c2=O)[C@@H](O)[C@@H](O)[C@@H]1O` has an IC50 of 190 µM (SW780; ATP luminescence; 72 h).
The IC50 of `CC1=C2C[C@H]3[C@@H](CC=C4C[C@@H](O)CC[C@@]43C)[C@@H]2CC[C@]12O[C@@H]1C[C@H](C)CN[C@H]1[C@H]2C` is reported as 17.1 µM (MIA PaCa-2; MTS; 96 h).
`N.N.[Cl][Pt][Cl]` has an IC50 of 5.9 µM (MIA PaCa-2; resazurin; 72 h).
With `COc1cccc2c1C(=O)c1c(O)c3c(c(O)c1C2=O)C[C@@](O)(C(=O)CO)C[C@@H]3O[C@H]1C[C@H](N)[C@H](O)[C@H](C)O1` the IC50 was 1.5 µg/mL (BT-549; 48 h).
The IC50 of `COCCOCOc1cc(OCc2ccc(Br)cc2)c(C(=O)/C=C/c2ccc(C(=O)O)cc2)cc1C12CC3CC(CC(C3)C1)C2` is reported as 0.84 µM (Jurkat; ATP luminescence; 24 h).
`Cl.O[C@]12C=C(c3nccc4c3[nH]c3ccccc34)[C@@H]3CCN(CCCC/C=C\CC1)C[C@@]31C[C@@H]3/C=C\CCCCN3[C@H]12` has an IC50 of 0.88 µg/mL (BT-549; neutral red; 48 h).
`COc1c2c(cc3c1OCO3)[C@]13C=C[C@H](OC)C[C@@H]1[N@](C2)C[C@H]3OC(=O)c1ccco1` has an IC50 of greater than 10 µM (MOLT-4; WST-1).
